Holding throughout (assay type): cell-based
Data set [1] has as its system A549. In words: Antiproliferative activity against human A549 cells after 72 hrs by SRB assay. Particulars: Homo sapiens, A549, 72 h. An outline of the steps: (§1)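 SRB assay. Cells at 3–5 × 10^3/well were exposed to a range of sample concentrations for 72 h. They were fixed in 50% TCA for 30 min, stained with 0.04% SRB for 30 min, and the dye was dissolved in 10 mM Tris base. Absorbance read at 515 nm. Medium was RPMI 1640 with 10% FBS at 37 °C, 5% CO2. KBvin cells were kept in 100 nM vincristine.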
A general note: Sulforhodamine B stains cellular protein and so reports cell mass.

The subject of data set [2] is DU-145. In words: Antiproliferative activity against human DU145 cells after 72 hrs by SRB assay. Particulars: Homo sapiens, DU-145, 72 h. Summed up: as §1
Data set [3] concerns KB. In words: Antiproliferative activity against human KB cells after 72 hrs by SRB assay. The note with it: Homo sapiens, KB. An outline of the steps:
as §1

Data set [4] is described as follows: Antiproliferative activity against human multidrug-resistant KBVIN cells after 72 hrs by SRB assay. Particulars: Homo sapiens, KBVIN. An outline of the steps:
as §1

In data set [5] the test system is NIH3T3. In words: Inhibition of human P-gp-mediated multidrug-resistance in mouse NIH3T3 MDR cells assessed as potentiation of in paclitaxel-induced cytotoxic activity at 10 uM after 72 hrs by SRB assay. Particulars: human P-gp expressed in mouse cells.
Data set [6] deals with KBVIN. In words: Inhibition of P-gp-mediated multidrug-resistance in human KBVIN cells assessed as fold decrease in paclitaxel IC50 for cytotoxic activity at 10 uM after 72 hrs by SRB assay relative to control. Summed up: (§2)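 KBvin cells were exposed to graded concentrations of anticancer drug (doxorubicin, paclitaxel or vincristine), alone or with 10 μM test compound, for 72 h. Growth was read by SRB assay. IC50 was found by log-linear interpolation. Reversal fold = IC50 (drug alone) / IC50 (drug + compound). Verapamil was the positive control. Each experiment was run at least three times.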

Data set [7] deals with NIH3T3. In words: Inhibition of human P-gp-mediated multidrug-resistance in mouse NIH3T3 MDR cells assessed as potentiation of in vincristine-induced cytotoxic activity at 10 uM after 72 hrs by SRB assay. The note with it: Mus musculus cells expressing human P-gp.
In data set [8] the test system is KBVIN. In words: Inhibition of P-gp-mediated multidrug-resistance in human KBVIN cells assessed as fold decrease in vincristine IC50 for cytotoxic activity at 10 uM after 72 hrs by SRB assay relative to control. Summed up:
as §2

For data set [9], the system named is KBVIN. In words: Inhibition of P-gp-mediated multidrug-resistance in human KBVIN cells assessed as fold decrease in doxorubicin IC50 for cytotoxic activity at 10 uM after 72 hrs by SRB assay relative to control. Summed up: as §2
Data set [10] addresses ATP-dependent translocase ABCB1 (Homo sapiens, UniProt P08183). In words: Inhibition of P-gp over expressed in human multidrug-resistant KBVIN cells assessed as intracellular accumulation of doxorubicin at 10uM after 3 hrs by fluorescence microplate reader analysis relative to control. Summed up: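 KBvin cells at 5 × 10^3/well were pretreated with compound for 1 h, then given doxorubicin (10 μM final) for 3 h. Cells were washed with ice-cold PBS and lysed in 1% SDS/PBS. Verapamil or CsA served as positive control.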

Experimental findings from ChEMBL document CHEMBL2086383, “Antitumor agents. 293. Nontoxic dimethyl-4,4'-dimethoxy-5,6,5',6'-dimethylenedioxybiphenyl-2,2'-dicarboxylate (DDB) analogues chemosensitize multidrug-resistant cancer cells to clinical anticancer drugs” (J Med Chem, 2012) are described below.

What is called IC50 is the concentration at which inhibition is half-maximal. Low readings indicate greater potency in that assay, high ones weaker potency in that assay.

Structures are written as SMILES. The source made the active and inactive calls. The rule behind the calls is not given here. Some results are limits rather than exact numbers.

Chain of ATP-dependent translocase ABCB1 (P08183 whole entry): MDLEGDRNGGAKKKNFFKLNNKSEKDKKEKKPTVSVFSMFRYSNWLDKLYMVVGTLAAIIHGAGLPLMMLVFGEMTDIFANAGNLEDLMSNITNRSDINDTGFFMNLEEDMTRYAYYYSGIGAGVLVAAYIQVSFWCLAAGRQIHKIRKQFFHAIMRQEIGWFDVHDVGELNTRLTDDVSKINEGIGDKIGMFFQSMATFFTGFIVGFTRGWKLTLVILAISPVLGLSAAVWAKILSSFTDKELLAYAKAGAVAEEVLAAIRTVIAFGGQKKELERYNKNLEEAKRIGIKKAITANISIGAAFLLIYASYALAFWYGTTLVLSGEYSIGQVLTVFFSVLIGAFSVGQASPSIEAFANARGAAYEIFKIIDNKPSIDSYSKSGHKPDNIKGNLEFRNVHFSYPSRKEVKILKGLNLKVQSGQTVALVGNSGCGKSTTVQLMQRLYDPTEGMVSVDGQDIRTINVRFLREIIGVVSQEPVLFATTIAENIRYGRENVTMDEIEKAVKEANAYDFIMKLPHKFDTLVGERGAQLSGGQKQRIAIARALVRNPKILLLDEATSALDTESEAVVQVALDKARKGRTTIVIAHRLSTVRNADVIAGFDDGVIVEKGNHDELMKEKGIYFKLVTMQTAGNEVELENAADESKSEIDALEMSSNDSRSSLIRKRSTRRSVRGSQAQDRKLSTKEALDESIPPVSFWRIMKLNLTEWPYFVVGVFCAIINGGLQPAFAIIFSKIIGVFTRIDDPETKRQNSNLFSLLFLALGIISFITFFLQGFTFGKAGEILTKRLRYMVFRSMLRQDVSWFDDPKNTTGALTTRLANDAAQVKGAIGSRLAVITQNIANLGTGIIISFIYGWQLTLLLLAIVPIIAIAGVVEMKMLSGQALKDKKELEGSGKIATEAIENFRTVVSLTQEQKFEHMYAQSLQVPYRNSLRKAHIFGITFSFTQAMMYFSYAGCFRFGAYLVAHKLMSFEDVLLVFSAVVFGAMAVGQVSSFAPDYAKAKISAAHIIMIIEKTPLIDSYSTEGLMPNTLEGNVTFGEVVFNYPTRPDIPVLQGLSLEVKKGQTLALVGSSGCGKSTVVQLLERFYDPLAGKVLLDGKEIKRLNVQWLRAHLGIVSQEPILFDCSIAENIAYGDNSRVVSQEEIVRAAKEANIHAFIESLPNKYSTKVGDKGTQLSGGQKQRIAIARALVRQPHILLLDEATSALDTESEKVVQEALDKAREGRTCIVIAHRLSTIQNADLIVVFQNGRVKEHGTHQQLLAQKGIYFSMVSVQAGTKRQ

Regarding `COc1cc(COC(=O)C(C)C)c(-c2c(COC(=O)C(C)C)cc(OC)c3c2OCO3)c2c1OCO2`, the half-maximal inhibitory concentration (IC50) in data set [1], in [2], in data set [3] and in data set [4] was more than 100 µM each time. Moreover, the inhibition entry in data set [5] and in data set [7] was “Active” in each case. Besides, the fold change (FC) in [6] amounted to 21; in data set [8], 61; in data set [9], 7; in data set [10] it was 1.2.

Turning to `COc1c(Br)c(COC(=O)c2ccccc2)c(-c2c(COC(=O)c3ccccc3)c(Br)c(OC)c3c2OCO3)c2c1OCO2`, the half-maximal inhibitory concentration (IC50) in [1], in data set [2], in data set [3] and in [4] was more than 100 µM throughout.

For the compound `CCCC(=O)OCc1cc(OC)c2c(c1-c1c(COC(=O)CCC)cc(OC)c3c1OCO3)OCO2`, the 50% inhibitory concentration (IC50) in [1], in data set [2], in [3] and in data set [4] was more than 100 µM throughout. Further, the inhibition entry in data set [5] and in data set [7] was “Active” in each case. Further, the fold change (FC) in [6] is 32; in data set [8], 50; in [9], 4; in [10] it was 1.2.

Turning to `C/C=C/C(=O)OCc1cc(OC)c2c(c1-c1c(COC(=O)/C=C/C)cc(OC)c3c1OCO3)OCO2`, the 50% inhibitory concentration (IC50) in data set [1], in [2], in [3] and in data set [4] was more than 100 µM throughout. Moreover, the inhibition result in [5] and in data set [7] was “Active” throughout. For the same compound, the fold change (FC) was determined as 102 in [6], 230 in [8], 4 in data set [9] and 1.2 in [10].

For the compound `COc1cc(COC(=O)c2ccc(C)cc2)c(-c2c(COC(=O)c3ccc(C)cc3)cc(OC)c3c2OCO3)c2c1OCO2`, the half-inhibitory concentration (IC50) in data set [1], in data set [2], in [3] and in data set [4] was more than 100 µM throughout. Moreover, the inhibition result in data set [5] and in [7] was “Active” throughout. Besides, the fold change (FC) was 27 in data set [6], 51 in data set [8], 11 in data set [9] and 1.2 in data set [10].

As to `C/C=C/C=C/C(=O)OCc1cc(OC)c2c(c1-c1c(COC(=O)/C=C/C=C/C)cc(OC)c3c1OCO3)OCO2`, the IC50 in [1], in data set [2], in [3] and in data set [4] was more than 100 µM in each case. Further, the inhibition result in data set [5] and in data set [7] was “Active” throughout. The fold change (FC) in data set [6] is 21; in [8], 54; in [9] it was 3; in [10], 1.2.

With `COc1cc(COC(=O)C2CCCCC2)c(-c2c(COC(=O)C3CCCCC3)cc(OC)c3c2OCO3)c2c1OCO2`, the IC50 in [1], in [2], in [3] and in [4] was more than 100 µM each time. In addition, the inhibition result in data set [5] and in data set [7] was “Active” each time. Besides, the fold change (FC) in data set [6] stood at 24; in data set [8] it was 239; in data set [9], 30; in data set [10], 1.2.

On to `COc1c(Br)c(C(=O)O)c(-c2c3c(c(OC)c(Br)c2C(=O)O)OCO3)c2c1OCO2`, for which the IC50 in data set [1], in data set [2], in data set [3] and in data set [4] was more than 100 µM each time.

Take `COc1cccc2c1C(=O)c1c(O)c3c(c(O)c1C2=O)C[C@@](O)(C(=O)CO)C[C@@H]3O[C@H]1C[C@H](N)[C@H](O)[C@H](C)O1` [DOXORUBICIN]: the “fold change (FC)” value in data set [10] came to 1.2.
